Columns and labels:
Trypanosoma cruzi [1] = assay: Antitrypanosomal activity against bloodstream form of Trypanosoma cruzi Y trypomastigotes infected in Swiss mouse; format: functional, organism-based
Trypanosoma cruzi [2] = assay: Antitrypanosomal activity against Trypanosoma cruzi Tulahuen C2C4 intracellular amastigotes infected in rat L6 cells after 4 days by photometry; format: functional, organism-based; details: Tulahuen C2C4, L6, 96 h
How it was run: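 L6 rat myoblasts seeded at 2000 cells/well in RPMI 1640 with 10% FBS and 2 mM L-glutamine; after 24 h infected with 5000 T. cruzi Tulahuen C2C4 LacZ trypomastigotes. At 48 h medium replaced with seven 3-fold serial drug dilutions spanning 0.123 to 90 µg/mL.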

Cruzipain [3] = target: T1, Cruzipain (Trypanosoma cruzi, UniProt P25779); assay: Inhibition of Trypanosoma cruzi C-terminally truncated cruzain expressed in Escherichia coli using Z-Phe-Arg-AMC as substrate incubated for 5 mins prior to substrate addition by spectrofluorometry
T1 sequence (P25779 whole entry, the tested form may be a part): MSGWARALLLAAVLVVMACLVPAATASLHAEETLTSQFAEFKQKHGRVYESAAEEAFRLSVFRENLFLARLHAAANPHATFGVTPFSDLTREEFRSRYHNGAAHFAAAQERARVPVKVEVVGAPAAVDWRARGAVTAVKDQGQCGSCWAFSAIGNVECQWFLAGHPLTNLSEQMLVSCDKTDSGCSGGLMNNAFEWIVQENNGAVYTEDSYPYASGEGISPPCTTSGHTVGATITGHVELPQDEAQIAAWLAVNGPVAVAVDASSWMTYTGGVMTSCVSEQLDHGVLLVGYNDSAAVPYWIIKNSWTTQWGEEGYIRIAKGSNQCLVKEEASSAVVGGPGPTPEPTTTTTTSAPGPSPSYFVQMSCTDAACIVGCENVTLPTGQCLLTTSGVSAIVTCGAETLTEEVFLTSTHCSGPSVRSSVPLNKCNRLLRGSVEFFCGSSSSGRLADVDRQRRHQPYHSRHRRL
How it was run: (§1)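 Purified C-terminally truncated cruzain from E. coli (M15 or DH5a), 0.64 nM, in 50 mM sodium phosphate, 100 mM NaCl, 5 mM EDTA, 5 mM DTT, pH 6.5, preincubated with inhibitor 5 min at room temperature before Z-Phe-Arg-AMC. AMC release followed by fluorescence (ex 355, em 460 nm). IC₅₀ by nonlinear regression from ≥7 concentrations giving 20–85% inhibition, relative to uninhibited activity.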

J774 = assay: Cytotoxicity against mouse J774 cells after 18 hrs by MTT assay; format: cell-based; details: J774, 18 h
How it was run: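 J774 macrophages plated at 2.5 × 10⁶ cells/mL for 1 h (5% CO₂, 37 °C), non-adherent cells washed off with RPMI 1640. Adherent cells exposed to compounds (0.1–[…]), medium alone or 3% Tween 20 in triplicate for 18 h; MTT added for 4 h, formazan dissolved in DMSO, absorbance at 540 nm; LC₅₀ reported.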

[4] = Selectivity index, ratio of IC50 for mouse J774 cells to IC50 for bloodstream form of Trypanosoma cruzi trypomastigote; format: toxicity, cell-based; details: read-out: Ratio IC50
Cruzipain [5] = target: T1, Cruzipain; assay: Inhibition of Trypanosoma cruzi cruzain; how it was run: as §1

SMILES | IC50 (Trypanosoma cruzi [1]) [µM] | IC50 (Trypanosoma cruzi [2]) [µM] | IC50 (Cruzipain [3]) [µM] | IC50 (J774) [µM] | selectivity ratio [4] | IC50 (Cruzipain [5]) [µM]
O=C(/C=C/c1ccccc1)N/N=C/c1ccccc1 | > 1100 | > 100 |  |  |  | 
O=C(/C=C/c1ccccc1)N/N=C/c1ccc(F)cc1 | > 1100 | > 100 |  |  |  | 
O=C(/C=C/c1ccccc1)N/N=C/c1ccc(Cl)cc1 | > 1100 | > 100 |  |  |  | 
O=C(/C=C/c1ccccc1)N/N=C/c1ccc(Br)cc1 | > 1100 |  |  |  |  | 
O=C(/C=C/c1ccccc1)N/N=C/c1ccc([N+](=O)[O-])cc1 | > 1100 | 81 |  |  |  | 
COc1ccc(/C=N/NC(=O)/C=C/c2ccccc2)cc1 | > 1100 | > 100 |  |  |  | 
O=C(/C=C/c1ccccc1)N/N=C/c1ccc(O)cc1 | > 1100 | > 100 |  |  |  | 
O=C(/C=C/c1ccccc1)N/N=C/c1ccccc1O | 5.9 | 6.6 | 52.2 | 420 | 71 | 
O=C(/C=C/c1ccccc1)N/N=C/c1ccc(O)c(O)c1 | 107 | > 100 |  |  |  | 
O=C(/C=C/c1ccccc1)N/N=C/c1ccc2c(c1)OCO2 | > 1100 | 61 |  |  |  | 
COc1ccc(/C=N/NC(=O)/C=C/c2ccccc2)cc1OC | > 1100 | > 100 |  |  |  | 
COc1ccc(/C=N/NC(=O)/C=C/c2ccccc2)cc1O | > 1100 | > 100 |  |  |  | 
COc1cc(/C=N/NC(=O)/C=C/c2ccccc2)ccc1O | 127 | 73 |  |  |  | 
COc1cc(/C=N/NC(=O)/C=C/c2ccccc2)cc(OC)c1OC | 71 | 70 |  |  |  | 
COc1cc(/C=N/NC(=O)/C=C/c2ccccc2)cc([N+](=O)[O-])c1O | > 1100 | 40 |  |  |  | 
O=C(/C=C/c1ccc2c(c1)OCO2)N/N=C/c1ccccc1O | 5.6 |  | 74.8 | 281 | 50 | 

SMILES | IC50 (Trypanosoma cruzi [1]) [µM] | IC50 (Trypanosoma cruzi [2]) [µM] | IC50 (Cruzipain [3]) [µM] | IC50 (J774) [µM] | selectivity ratio [4] | IC50 (Cruzipain [5]) [µM]
COc1cc(/C=N/NC(=O)/C=C/c2ccc3c(c2)OCO3)cc([N+](=O)[O-])c1O | > 1100 |  |  |  |  | 
COc1cc(/C=C/C(=O)N/N=C/c2ccccc2O)cc(OC)c1OC | 78.8 |  |  |  |  | 
COc1cc(/C=N/NC(=O)/C=C/c2cc(OC)c(OC)c(OC)c2)cc([N+](=O)[O-])c1O | 18 |  | 45.9 | 2410 | 134 | 
COc1cc(/C=C/C(=O)N/N=C/c2ccccc2O)cc([N+](=O)[O-])c1OC | 17 |  | 83.9 | 550 | 32 | 
COc1cc(/C=N/NC(=O)/C=C/c2cc(OC)c(OC)c([N+](=O)[O-])c2)cc([N+](=O)[O-])c1O | 16 |  | 44.7 | 1860 | 116 | 
COc1ccc(/C=C/C(=O)N/N=C/c2ccccc2O)cc1OC | 65 |  |  |  |  | 
COc1ccc(/C=C/C(=O)N/N=C/c2cc(OC)c(O)c([N+](=O)[O-])c2)cc1OC | > 1100 |  |  |  |  | 
COc1cc(/C=C/C(=O)N/N=C/c2ccccc2)cc([N+](=O)[O-])c1O | 79 |  |  |  |  | 
O=C(CCc1ccccc1)N/N=C/c1ccccc1O | 18 |  | > 100 | 1630 | 90 | 
COc1cc(/C=N/NC(=O)CCc2ccccc2)cc([N+](=O)[O-])c1O | > 1100 |  |  |  |  | 
O=C(N/N=C/c1ccccc1O)c1ccc2ccccc2c1 | 93 |  |  |  |  | 
COc1cc(/C=N/NC(=O)c2ccc3ccccc3c2)cc([N+](=O)[O-])c1O | 93 |  |  |  |  | 
COc1ccc2cc(O)c(C(=O)N/N=C/c3c(O)ccc4ccccc34)cc2c1 |  |  |  |  |  | 0.6
O=C(/C=C/c1ccc2c(c1)OCO2)c1ccc(Br)cc1 |  |  |  |  |  | 20
O=C(Cn1ccnc1[N+](=O)[O-])NCc1ccccc1 [BENZNIDAZOLE] | 10.8 | 0.122 |  | 3840 | 356 | 
